{"source": "ChEMBL document CHEMBL1123247", "about": "“Nucleoside conjugates. 7. Synthesis and antitumor activity of 1-beta-D-arabinofuranosylcytosine conjugates of ether lipids” (J Med Chem, 1986)", "key": {"[1]": {"test_system": "L1210", "assay": "Antitumor activity was determined against the ic implanted L1210 lymphoid leukemia in mice by change in […] at 80 mg/kg (1-5qd treatment schedule) dosage", "format": "functional, Mus musculus", "method_in_brief": "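DBA/2J mice, 6 per group (wt 26-32 g), inoculated ic with 1×10^5 L1210 cells on day 0. Dosing ip began 24 h after inoculation, with a sonicated solution or suspension in 0.9% NaCl containing 0.5% Tween-80, given over a range of doses. Animals were followed daily until death. Body weight change, median survival T/C, and %ILS = (T/C − 1) × 100 were computed from survivors per NCI protocols.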"}, "[2]": {"test_system": "L1210", "assay": "Antitumor activity against ic implanted L1210 lymphoid leukemia in mice expressed as active dose range (1 qd treatment schedule) required to produce increase in life span by >25% was determined; Range is 200-400", "format": "functional, Mus musculus", "method_in_brief": "(§1)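 DBA/2J mice, groups of 6 (26-32 g), got 1 × 10^5 L1210 cells ic on day 0. Dosing was ip starting 24 h later, as a sonicated solution or suspension in 0.9% NaCl with 0.5% Tween-80, over a wide dose range. Mice were followed daily until death. Median survival T/C was taken from survivors per NCI protocols, and ILS = (T/C − 1) × 100. Active range means doses giving ILS ≥25%; optimal dose means greatest ILS.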"}, "[3]": {"test_system": "L1210", "assay": "Antitumor activity against ip implanted L1210 leukemia in mice expressed as active dose range (1 qd treatment schedule) required to produce increase in life span by >25% was determined; Range is 50-400", "format": "functional, Mus musculus", "method_in_brief": "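DBA/2J mice, groups of 6 (23-28 g), were inoculated ip with 1 × 10^6 L1210 cells on day 0. Dosing was ip from 24 h, in 0.9% NaCl with 0.5% Tween-80 (sonicated solution or suspension). Mice were observed daily until death or day 45. Median survival T/C followed NCI protocols, and ILS = (T/C − 1) × 100. Active range means doses giving ILS ≥25%; optimal dose means greatest ILS.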"}, "[4]": {"test_system": "L1210", "assay": "Antitumor activity was determined against the ic implanted L1210 lymphoid leukemia in mice by percent increase in life span at 300 mg/kg (1 qd treatment schedule) dosage", "format": "functional, Mus musculus", "method_in_brief": "as §1"}, "[5]": {"test_system": "P388", "assay": "Antitumor activity was determined against the ip implanted P388 leukemia in mice by change in […] at 500 mg/kg (1 qd treatment schedule) dosage", "format": "functional, Mus musculus", "settings": "route intraperitoneal", "method_in_brief": "(§2)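 P388 leukemia, 1×10^6 cells implanted ip on day 0 into DBA/2J mice, groups of 6 (wt 23-33 g). Dosing ip started 24 h post-inoculation, vehicle 0.9% NaCl containing 0.5% Tween-80. Animals were observed daily until death or 45 days. Outputs were weight change, median survival T/C from survivors per NCI protocols, and %ILS = (T/C − 1) × 100.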"}, "[6]": {"test_system": "L1210", "assay": "Antitumor activity was determined against the ip implanted L1210 leukemia in mice by change in […] at 80 mg/kg (treatment of 1-5qd schedule) dosage", "format": "functional, Mus musculus", "settings": "route intraperitoneal", "method_in_brief": "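DBA/2J mice, 6 per group (wt 23-28 g), inoculated ip with 1×10^6 L1210 cells on day 0. Treatment was given ip in 0.9% NaCl with 0.5% Tween-80, starting 24 h later. Weight change was taken on day 8. Mice were observed daily until death or 45 days. Median survival T/C and %ILS = (T/C − 1) × 100 came from survivors per NCI protocols, and 45-day survivors were counted.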"}, "[7]": {"test_system": "P388", "assay": "Antitumor activity against ip implanted P388 leukemia in mice expressed as active dose range (1 qd treatment schedule) required to produce increase in life span by >25% was determined; Range is 300-500", "format": "functional, Mus musculus", "method_in_brief": "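P388 leukemia: 1 × 10^6 cells were given ip on day 0 to DBA/2J mice, groups of 6 (23-33 g). Treatment was ip from 24 h after inoculation, vehicle 0.9% NaCl with 0.5% Tween-80. Mice were observed daily until death or 45 days. Median survival T/C was calculated from survivors per NCI protocols, and ILS = (T/C − 1) × 100. Active range means doses giving ILS ≥25%; optimal dose means greatest ILS.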"}, "[8]": {"test_system": "L1210 leukemia (mouse)", "assay": "Antitumor activity was determined against the ic implanted L1210 lymphoid leukemia in mice by percent median survival rate (treated/control) at 500 mg/kg (treatment of 1qd schedule) dosage; 23.0/7.0"}, "[9]": {"test_system": "L1210", "assay": "Antitumor activity against ic implanted L1210 lymphoid leukemia in mice expressed as active dose range (1 qd treatment schedule) required to produce increase in life span by >25% was determined; Range is 200-500"}, "[10]": {"test_system": "L1210", "assay": "Antitumor activity was determined against the ip implanted L1210 leukemia in mice by 45-day survivors in mice at 100 mg/kg (treatment of 1-5qd schedule) dosage", "format": "functional, Mus musculus", "settings": "route intraperitoneal", "method_in_brief": "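DBA/2J mice in groups of 6 (wt 23-28 g) were inoculated ip with 1×10^6 L1210 cells on day 0. Dosing was ip from 24 h, in 0.9% NaCl with 0.5% Tween-80 (conjugates sonicated), across a range of doses. Mice were observed daily until death or 45 days. Median T/C was computed from survivors per NCI protocols, and ILS = (T/C − 1)×100.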"}, "[11]": {"test_system": "L1210", "assay": "Antitumor activity was determined against the ip implanted L1210 leukemia in mice by median survival time at 100 mg/kg (treatment of 1-5qd schedule) dosage; 23.0/7.0", "settings": "route intraperitoneal"}, "[12]": {"test_system": "CML/BC", "assay": "Compound was tested for the inhibition of CML/BC(chronic myeloid leukemia, blast crisis)", "format": "functional, cell-based", "settings": "Homo sapiens", "method_in_brief": "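Human leukemia and solid tumor cells in culture were exposed to compound for 48 h. Viability was scored by trypan blue dye exclusion. IC50 (50% inhibition) was estimated from response curves of three separate experiments.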"}, "[13]": {"test_system": "L1210", "assay": "Antitumor activity was determined against the ip implanted L1210 leukemia in mice by range in survival days at 400 mg/kg (treatment of 1qd schedule) dosage; Range is 9-11", "format": "functional, Mus musculus", "settings": "route intraperitoneal", "method_in_brief": "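DBA/2J mice, 23-28 g, in groups of 6, were inoculated ip with 1×10^6 L1210 cells on day 0. Dosing was ip starting 24 h later on the stated daily schedules. Conjugates were given as sonicated solutions and reference prodrugs as suspensions in 0.9% NaCl with 0.5% Tween-80. Mice were observed daily until death or 45 days. Median survival T/C was calculated from survivors per NCI protocols.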"}, "[14]": {"test_system": "L1210", "assay": "Antitumor activity against ic implanted L1210 lymphoid leukemia in mice expressed as active dose range (1-9qd treatment schedule) required to produce increase in life span by >25% was determined; Range is 100-300", "format": "functional, Mus musculus", "method_in_brief": "as §1"}, "[15]": {"test_system": "P388", "assay": "Antitumor activity was determined against the ip implanted P388 leukemia in mice by percent median survival rate (treated/control) at 500 mg/kg (treatment of 1qd schedule) dosage; 15.0/11.0", "format": "functional, Mus musculus", "settings": "route intraperitoneal"}, "[16]": {"test_system": "P388", "assay": "Antitumor activity was determined against the ip implanted P388 leukemia in mice by change in […] at 200 mg/kg (treatment of 1-5qd schedule) dosage", "format": "functional, Mus musculus", "settings": "route intraperitoneal", "method_in_brief": "as §2"}, "[17]": {"test_system": "L1210", "assay": "Antitumor activity was determined against the ic implanted L1210 lymphoid leukemia in mice by median survival time at 100 mg/kg (treatment of 1-9qd schedule) dosage; 14/7.0"}}}
{"molecule": "CCCCCCCCCCCCCCCC(=O)OC[C@H](COP(=O)(O)OP(=O)(O)OC[C@H]1O[C@@H](n2ccc(N)nc2=O)[C@@H](O)[C@@H]1O)OC(=O)CCCCCCCCCCCCCCC", "values": [{"measurement": "Weight change", "setting": "[1]", "value": -5.24, "unit": "g mouse-1"}, {"measurement": "Active dose range", "setting": "[2]", "value": 200, "unit": "mg/kg/day"}, {"measurement": "Active dose range", "setting": "[3]", "value": 50, "unit": "mg/kg/day"}, {"measurement": "ILS", "setting": "[4]", "value": 200}, {"measurement": "Weight change", "setting": "[5]", "value": -0.07, "unit": "g mouse-1"}]}
{"molecule": "CCCCCCCCCCCCCCCCOCC(COP(=O)(O)OP(=O)(O)OC[C@H]1O[C@@H](n2ccc(N)nc2=O)[C@@H](O)[C@@H]1O)OC(=O)CCCCCCCCCCCCCCC", "note": "(mixture of isomers)", "values": [{"measurement": "Weight change", "setting": "[6]", "value": 0.33, "unit": "g mouse-1"}, {"measurement": "Active dose range", "setting": "[7]", "value": 300, "unit": "mg/kg/day"}, {"measurement": "T/C", "setting": "[8]", "value": 23, "unit": "%"}, {"measurement": "Active dose range", "setting": "[9]", "value": 200, "unit": "mg/kg/day"}]}
{"molecule": "CCCCCCCCCCCCCCCCCCOCC(COP(=O)(O)OP(=O)(O)OC[C@H]1O[C@@H](n2ccc(N)nc2=O)[C@@H](O)[C@@H]1O)OC(=O)CCCCCCCCCCCCCCC", "note": "(mixture of isomers)", "values": [{"measurement": "Survivors", "setting": "[10]", "value": 0}, {"measurement": "median survival time", "setting": "[11]", "value": 23, "unit": "days"}]}
{"molecule": "Nc1ccn([C@@H]2O[C@H](CO)[C@@H](O)[C@@H]2O)c(=O)n1", "note": "[CYTARABINE]", "values": [{"measurement": "IC50", "setting": "[12]", "value": 210, "unit": "nM"}, {"measurement": "Range", "setting": "[13]", "value": 9}, {"measurement": "Active dose range", "setting": "[14]", "value": 100, "unit": "mg/kg/day"}, {"measurement": "T/C", "setting": "[15]", "value": 15, "unit": "%"}, {"measurement": "Weight change", "setting": "[16]", "value": -3.62, "unit": "g mouse-1"}, {"measurement": "median survival time", "setting": "[17]", "value": 14, "unit": "days"}]}
